{"source": "ChEMBL document CHEMBL1153527", "about": "“Discovery of a novel series of quinolone and naphthyridine derivatives as potential topoisomerase I inhibitors by scaffold modification” (J Med Chem, 2009)", "key": {"HT-29": {"tested_on": "HT-29", "experiment": "Induction of apoptosis in human HT-29 cells assessed as morphological changes at 5 ug/mL after 24 hrs by immunostaining", "format": "functional, cell-based", "in_short": "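SKOV3 and HT-29 cells were treated with 0.25 or 5 μg/mL for 24 h. Cell morphology was assessed by microscopy after fixation in 4% formaldehyde and Hoechst 33342 staining (10 μg/mL), against an untreated control.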"}, "Mus musculus": {"tested_on": "Mus musculus", "experiment": "Toxicity in athymic BALB/c nude mouse xenografted with human HT-29 cells assessed as change in body weight at 75 mg/kg, ip for 10 days measured after 30 days", "format": "organism-based", "parameters": "dose 75 mg/kg, route intraperitoneal", "settings": "in vivo, 720 h", "in_short": "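Nude mouse HT-29 xenograft model as above: female athymic BALB/c, 18-22 g, n=6 per group. Dosing was i.p. daily in 400 μL for 10 consecutive days at 75 or 150 mg/kg, with saline controls. Body weight and tumour volume were recorded every 4 days, and the study ended on day 30. Weights were compared with controls by Student's t test.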"}, "[1]": {"biological_target": "T1, DNA topoisomerase 1 (Homo sapiens) (UniProt P11387)", "T1 sequence (whole entry)": "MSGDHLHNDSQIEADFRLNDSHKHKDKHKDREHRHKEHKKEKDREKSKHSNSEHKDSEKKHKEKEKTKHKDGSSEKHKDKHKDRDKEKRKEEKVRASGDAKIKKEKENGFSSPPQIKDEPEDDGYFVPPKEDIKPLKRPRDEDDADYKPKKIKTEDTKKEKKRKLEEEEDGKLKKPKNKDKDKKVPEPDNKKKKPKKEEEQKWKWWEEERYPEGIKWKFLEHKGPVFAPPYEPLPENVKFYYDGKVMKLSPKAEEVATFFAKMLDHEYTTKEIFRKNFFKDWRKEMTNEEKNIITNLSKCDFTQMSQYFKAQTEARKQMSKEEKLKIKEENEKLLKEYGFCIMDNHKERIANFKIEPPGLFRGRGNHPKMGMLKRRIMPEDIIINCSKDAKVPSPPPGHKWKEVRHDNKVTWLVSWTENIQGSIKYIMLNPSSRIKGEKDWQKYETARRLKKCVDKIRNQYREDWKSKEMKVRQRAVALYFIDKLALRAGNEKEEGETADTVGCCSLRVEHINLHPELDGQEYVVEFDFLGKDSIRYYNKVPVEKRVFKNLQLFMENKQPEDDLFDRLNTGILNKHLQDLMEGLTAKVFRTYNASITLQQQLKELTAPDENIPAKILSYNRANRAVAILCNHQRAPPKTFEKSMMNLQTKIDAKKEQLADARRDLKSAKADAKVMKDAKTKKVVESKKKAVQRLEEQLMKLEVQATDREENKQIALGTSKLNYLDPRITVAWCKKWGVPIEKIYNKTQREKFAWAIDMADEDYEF", "experiment": "Inhibition of DNA topoisomerase 1-mediated supercoiled Escherichia coli pBR322 DNA relaxation upto 25 uM after 30 mins"}, "[2]": {"experiment": "Solubility in assay condition at 50 uM", "format": "physicochemical"}}, "note": "Activity calls are given as the source filed them. The calls are words filed in the database; no cut-off is given here.", "data": [{"compound": "CCn1cc(-c2nc3ccc([N+](=O)[O-])cc3o2)c(=O)c2cc(F)c(N3CCNC(C)C3)c(F)c21", "note": "(centres undefined)", "values": [{"measurement": "Activity", "setting": "HT-29", "value": "Active"}, {"measurement": "Activity", "setting": "Mus musculus", "value": "Non-toxic"}, {"measurement": "inhibition", "setting": "[1]", "value": "inactive"}, {"measurement": "solubility", "setting": "[2]", "value": "Insoluble"}]}]}
